ERAP1 inh = ERAP1 (human) enzyme inhibition. recombinant ERAP1, Leu-AMC fluorescence, 60 min. inhibition, % at 10.7 µM. actives 0.15% (n = 340,000);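 active = mean replicate inhibition of at least 30%, or all replicates individually reaching that 30% level; inactive = mean below 30% and not every replicate reaching it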
Target sequence (Q9NZ08 whole entry, looked up): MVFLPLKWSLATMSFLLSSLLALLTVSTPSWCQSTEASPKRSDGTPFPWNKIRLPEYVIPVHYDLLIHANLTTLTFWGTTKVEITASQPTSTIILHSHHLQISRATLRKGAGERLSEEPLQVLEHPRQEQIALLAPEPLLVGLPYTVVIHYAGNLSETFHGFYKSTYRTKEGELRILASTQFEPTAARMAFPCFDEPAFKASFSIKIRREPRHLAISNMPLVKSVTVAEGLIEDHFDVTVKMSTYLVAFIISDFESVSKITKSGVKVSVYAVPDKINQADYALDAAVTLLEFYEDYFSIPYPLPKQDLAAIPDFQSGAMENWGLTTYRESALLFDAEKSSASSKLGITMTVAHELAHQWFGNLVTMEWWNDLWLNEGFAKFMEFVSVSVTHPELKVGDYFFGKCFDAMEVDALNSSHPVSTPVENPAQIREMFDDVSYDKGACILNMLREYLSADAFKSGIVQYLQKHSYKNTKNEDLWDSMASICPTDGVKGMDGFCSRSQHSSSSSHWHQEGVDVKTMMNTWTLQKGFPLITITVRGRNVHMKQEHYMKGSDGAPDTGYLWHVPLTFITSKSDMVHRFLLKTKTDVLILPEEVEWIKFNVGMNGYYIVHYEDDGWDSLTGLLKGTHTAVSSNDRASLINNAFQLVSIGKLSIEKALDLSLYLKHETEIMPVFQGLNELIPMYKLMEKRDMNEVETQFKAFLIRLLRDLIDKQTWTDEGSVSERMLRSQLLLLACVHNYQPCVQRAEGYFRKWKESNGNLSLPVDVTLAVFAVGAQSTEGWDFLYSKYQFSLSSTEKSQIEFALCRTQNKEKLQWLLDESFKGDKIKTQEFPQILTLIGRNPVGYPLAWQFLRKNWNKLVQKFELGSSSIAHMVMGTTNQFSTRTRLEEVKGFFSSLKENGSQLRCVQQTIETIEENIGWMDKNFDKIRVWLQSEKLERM
CAL PDZ FP-1 = inhibitors of human CAL PDZ peptide binding; Q9HD26; purified CAL PDZ, TMR-peptide fluorescence polarization, 1 h; inhibition, % at 20 µM; actives 0.02% (n = 330,000); AID 504414;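 active = highest replicate inhibition of at least 40%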
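Test system: purified CerCALP PDZ construct; Compound dosing: one concentration, 20 µM compound; Also added: TMR-labelled reporter peptide T*-PRC34 bound in PDZ groove; Read-out: inhibition from polarization loss; Controls: unlabelled peptide and DMSO controls; Signal: FP readout, S and P plane fluorescence; Incubation: 1 h at RT.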
ERp5 block = blocks human ERp5 reductase activity on insulin; Q15084; ERp5 insulin aggregation, absorbance 650 nm, 90 min; inhibition, % at 9.99 µM; actives 0.05% (n = 350,000); AID 651711;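 active = mean replicate inhibition above about 25%, with every replicate also reaching it, limit read from the data, passing the limit was not always enough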
CAL PDZ FP-2 = CAL PDZ (human) peptide binding inhibition. purified CAL PDZ, TMR-peptide fluorescence polarization, 1 h. actives 0.92% (n = 300,000). Q9HD26. inhibition, % at 24.9 µM;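 active = mean inhibition of at least 30% with at least half of replicates also reaching 30%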
PDI turbidity = PDI (human) enzyme inhibition. inhibition, % at 10 µM. AID 588391. P07237. actives 0.052% (n = 350,000). PDI insulin aggregation turbidity, A650, 90 min;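 active = mean inhibition across replicates of 30% or more, whatever share of single replicates reach that level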
Rin1 Abl inh = inhibitors of human Rin1-Abl protein interaction; actives 0.4% (n = 360,000); TR-FRET Rin1/Abl binding, biochemical; P00519+Q13671; AID 588664; inhibition, % at 7.35 µM; in the data active = inhibition above about 5%, passing the limit was not always enough
A number is an active result; . = inactive; / = no result given; + = active, no number; ! = not active in a repeat. Only some compounds are listed: those with a hit (about 1.1% of all), similar ones and a draw of the others.

SMILES | ERAP1 inh | CAL PDZ FP-1 | ERp5 block | CAL PDZ FP-2 | PDI turbidity | Rin1 Abl inh
Cc1ccc(C)n1Cc1ccc(C(=O)O)cc1 | / | . | / | / | . | 15
Cn1c(=O)c2c(ncn2CC(=O)N2CCN(S(=O)(=O)c3ccc(Cl)cc3)CC2)n(C)c1=O | . | . | . | . | . | .
C[C@@H]1CN([C@@H](C)CO)C(=O)c2cc(-c3ccc(C#N)cc3)cnc2O[C@H]1CN(C)C(=O)c1cccnc1 | . | / | . | / | / | /
CCn1c(SCC(=O)Nc2ccccc2)nc2nc3c(cc2c1=O)COC(C)(C)C3 | . | / | . | / | / | /
C[C@@H]1CCCCO[C@@H](CN(C)S(=O)(=O)c2ccc(Cl)cc2)[C@H](C)CN([C@@H](C)CO)C(=O)c2cc(NC(=O)Nc3ccc4c(c3)OCO4)ccc2O1 | . | / | . | / | / | /
C=CCn1c(SC2CCOC2=O)nc2sc(C)c(C)c2c1=O (centres undefined) | / | / | / | 49 | . | .
Cc1ccc(CSc2nc(N)cc(N)n2)cc1 | . | / | . | . | . | .
NNC(=O)c1cc(C2CC2)nc2ccc(Br)cc12 | . | . | . | . | . | .
CN(C)C(=O)CN1c2cccc3cccc(c23)S1(=O)=O | . | . | . | 31 | . | .
O=C(Cc1ccccc1)NC1(O)C(=O)c2ccccc2C1=O | / | . | . | / | . | .
COc1ccc(C(=O)NCC(=O)OCC(=O)Nc2sccc2C#N)cc1OC | / | . | . | 61.5 | . | .
COc1ccc(CCN2CC(C(=O)NCC3(O)CCCCC3)CCC2=O)cc1 (centres undefined) | . | . | . | . | . | .
Cc1cc(NC(=O)CCN2C(=O)C3C4CCC(C4)C3C2=O)cc(C)c1Br (centres undefined) | / | . | / | . | . | .
O=C(CCN1C(=O)/C(=C\c2ccccc2)SC1=S)NCCCN1CCOCC1 | . | . | 26 | . | . | .
CC(C)CC#Cc1ccc([C@H]2[C@H](CO)N3C(=O)CN(C(=O)Cc4cccnc4)C[C@@H]23)cc1 | . | / | . | / | / | /
C[C@]12CCC(=O)C[C@@H]1CC[C@@H]1[C@@H]2CC[C@]2(C)[C@@H](C(=O)COC(=O)CCC(=O)O)CC[C@@H]12 | . | . | . | 167! | . | .
C[C@H]1CN([C@@H](C)CO)C(=O)c2cc(NC(=O)Nc3ccc(F)cc3)ccc2O[C@H]1CN(C)Cc1ccc(-c2ccccc2)cc1 | . | / | . | / | / | /
CNC[C@H]1Oc2c(NC(=O)c3ccc(-c4nccs4)cc3)cccc2C(=O)N([C@H](C)CO)C[C@H]1C | . | / | . | / | / | /
COc1ccccc1NC(=O)CNC(c1ccccc1)c1ccccc1 | . | . | . | 33 | . | .
CCOc1ccc(CN2CCN(Cc3cccn3-c3cccnc3)CC2CCO)cc1 (centres undefined) | . | . | . | 78.0 | . | .
O=C(Nc1ccnn1C1CCN(C2CCC2)CC1)c1ccccc1 | . | . | . | 69 | . | .
COC(=O)c1sc(-c2ccc(Cl)cc2)cc1N | / | . | . | 55 | . | .
Cc1ccc(N2C(=O)CC(N(O)C3CC(=O)N(c4ccc(C)cc4)C3=O)C2=O)cc1 (centres undefined) | / | . | / | 59.3 | . | .
O=C(O)C1CC=CCC1C(=O)NCCCCc1ccccc1 (centres undefined) | . | . | . | 82 | . | .
O=C(CSc1nnnn1-c1ccccc1)CSc1nnnn1-c1ccccc1 | . | . | . | . | . | .
SMILES | ERAP1 inh | CAL PDZ FP-1 | ERp5 block | CAL PDZ FP-2 | PDI turbidity | Rin1 Abl inh
Cc1cccc(-c2ccc([C@@H]3[C@H]4CN(C(=O)c5cccnc5)CC(=O)N4[C@H]3CO)cc2)c1 | . | / | . | / | / | /
Cc1cc2ncc(S(C)(=O)=O)c(N)n2n1 | . | . | . | 55.6 | . | .
N#C/C(=N\Nc1ccc(F)cc1)C(=N)N1CCCCCC1 | . | . | . | / | . | .
CCCNC(=O)N1CC2(C1)CN(Cc1ccccn1)[C@H](CO)c1c2c2ccc(OC)cc2n1C | . | / | . | / | / | /
COc1ccc2c3c([nH]c2c1)[C@H](CO)N(C(=O)c1ccncc1)CC31CCN(C(=O)C2CCC2)CC1 | . | / | . | / | / | /
O=C(COC(=O)Cc1ccc(Cl)cc1)NCc1ccc2c(c1)OCO2 | . | . | . | . | . | .
COCC(=O)Nc1ccc2c(c1)[C@H]1C[C@@H](CC(=O)NCc3ccc(OC)cc3)O[C@H](CO)[C@H]1O2 | . | / | . | / | / | /
O=C(CSc1n[nH]c(-c2cccs2)n1)NC1CCS(=O)(=O)C1 (centres undefined) | 35 | . | . | . | . | .
CN(C)/N=C/C=C1\CC/C(=C\c2ccc(Br)cc2)C1=O | / | . | / | 48.7 | . | .
CCOC(=O)c1[nH]c2ccc(Br)cc2c1NC(=O)CCN1CCOCC1 | 34 | . | . | . | . | .
COc1ccc2o/c(=N\O)c(C(=O)Nc3ccc(C)cc3)cc2c1 | . | . | . | 80 | . | .
Nc1ccc(Nc2nc(-c3cc4ccccc4oc3=O)cs2)cc1 | / | . | . | 48.4 | . | .
Nc1nc(-c2cccnc2)nc2sc3c(c12)CCCC3 | . | . | . | . | . | .
CCOc1ccc(NC(=O)C2CCCN2C(=O)Oc2ccccc2)cc1 (centres undefined) | 56.8 | . | . | . | . | .
COC(=O)c1ccc(OCc2nn[nH]n2)cc1 | . | . | . | 61 | . | .
Cc1ccccc1S(=O)(=O)N1C[C@H](O)COC[C@H]2O[C@@H](CC(=O)NCCc3ccccc3)CC[C@@H]21 | . | / | . | / | / | /
COc1cc(C(=O)NC(c2ccccc2)c2ccccc2)cc(OC)c1OC | . | . | . | 51 | . | .
CO[C@@H]1CC[C@H]2CCOc3ccc(C#N)cc3C(=O)N(C)C[C@@H](OC)[C@@H](C)C(=O)N(C)C[C@H]1O2 | . | / | . | / | / | /
Cc1noc(C)c1NC(=O)N(C)C[C@H]1OCCCC[C@@H](C)Oc2ccc(NS(=O)(=O)c3ccc(F)cc3)cc2C(=O)N([C@@H](C)CO)C[C@H]1C | . | / | . | / | / | /
O=c1cc(-c2ccccc2)oc2cc(O)c(O)c(O)c12 | . | . | . | . | / | 20.6
C[C@H]1CN([C@@H](C)CO)C(=O)Cc2cc(NC(=O)CCN3CCOCC3)ccc2O[C@H]1CN(C)Cc1ccc(C(=O)Nc2ccccc2N)cc1 | . | / | . | / | / | /
O=C(CN1C(=O)c2ccccc2C1=O)N1CCN(c2ccccc2)CC1 | / | . | / | 40 | . | .
O=c1[nH][nH]c2c(N=Cc3ccccc3O)ccc(F)c12 | . | . | . | . | . | 16.6
Cc1ccc(CN2C(=O)c3ccccc3NC2c2ccccn2)cc1 (centres undefined) | . | . | . | 57.6 | . | .
C[C@@H]1CCCCO[C@H](CN(C)C(=O)Nc2ccccc2)[C@@H](C)CN([C@@H](C)CO)C(=O)c2cc(NC(=O)C3CCCCC3)ccc2O1 | . | / | . | / | / | /
